# Compound activity deposited in PubChem BioAssay by several laboratories.
# Shown are actives, neighbours in structure and some others; about 3.8% of the full set was active somewhere.
# Hep lipid drop: inhibitors of hepatocyte lipid droplet formation, primary screen, imaging, high-throughput imaging, BODIPY stain; AML12 mouse hepatocytes, oleate lipid droplets; inhibition, % at 6.5 µM; 0.4% of 240,000 active;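 active = lipid droplet intensity inhibited by at least 50%, with more than 500 cells counted; inconclusive = wells with under 300 cells, treated as cytotoxic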
#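 Test system: AML12 hepatocytes (mouse); reagent: oleate loading, 100 µM; dosing: one dose, 6.5 µM compound; incubation: overnight exposure; signal: fluorescence imaging, 20x objective, two fields per well; read-out basis: % inhibition of corrected integrated BODIPY droplet signal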
# HSF1 inh: HSF1 inhibitors in luciferase reporter cells, primary screen, cell-based, NIH3T3, luminescence | NIH3T3-HGL HSE-luciferase, MG132-induced, luminescence 8 h; stronger effect = lower value | activity change, negative = inhibition, % at 7.5 µM (by protocol) | 0.77% of 300,000 active;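 active = more than half of replicate wells show activity change below -50%, luminescence cut by over half; inconclusive = some wells, but at most half, below -50%; inactive = no replicate well below -50%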;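 also: luciferase reports HSF-1 transcriptional activity via heat shock element; 0% = median of DMSO wells and -100% = zero luminescence signal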
# HSP90 inh: HSP90 inhibitors, primary screen, cell lysate, luminescence. inhibition, % at 5.6 µM. 0.91% of 290,000 active. Heat shock protein HSP 90 (rabbit reticulocyte lysate; luciferase refolding). Rabbit reticulocyte lysate, luciferase refolding luminescence, 3 h. AID 1789, 2009;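 active = inhibition above the screen-wide mean plus 3 SD, computed separately per campaign, cut at about 16% in these data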;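 also: 0% = DMSO wells and 100% = 60 µM geldanamycin wells; inhibitors lower the luminescence because luciferase stays unfolded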
# HCV NS3 hel inh: inhibitors of HCV NS3 helicase, primary screen, biochemical, Cy5 molecular beacon fluorescence; NS3 helicase DNA unwinding; inhibition, % at 10.9 µM; 0.56% of 290,000 active; AID 1800, 2009;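 active = inhibition above the mean of all tested compounds plus 3 SD, set per campaign, cut at about 35% in these data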;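 also: 0% = DMSO wells and 100% = thioflavine S control wells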
#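 Control set: DMSO versus 110 µM thioflavine S; Material: NS3 helicase fragment of HCV; Measured by: Cy5 fluorescence at 0 and 60 min, beacon hairpin quenching; Read-out basis: percent inhibition from t60/t0 fluorescence ratio; Times: reaction time 60 min, 25 °C; Repeats: single replicate; Compound dosing: single dose, 10.9 µM nominal final, DMSO 0.8% final.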
# HSF-1 act: HSF-1 activators, primary screen, NIH3T3-HGL cells, MG132 stress, luminescence, single point. NIH3T3-HGL HSF-1 luciferase reporter, 8 h; 100% = twice DMSO control signal. activation, % at 9 µM. 1.7% of 300,000 active;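 active = mean replicate activation of at least 50% with a set share of replicates each reaching 50%; inconclusive = only one of those two conditions met; inactive = mean below 50% and too few replicates reaching it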;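 also: 0% = median of the neutral control wells and 100% = twice that signal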
# * marks the source's active call; other numbers are inactive results; ? = inconclusive; . = no result given.
SMILES,Hep lipid drop,HSF1 inh,HSP90 inh,HCV NS3 hel inh,HSF-1 act
Cc1cccc2c1c1ccc3c(c1n2C)C(=O)C=CC3=O,-4.7,.,-4.0,25.9,.
Cc1ccc(S(=O)(=O)c2c(N)n(CCC(C)C)c3nc4ccccc4nc23)cc1,0.9,53.2,3.4,0.0,108.8*
CC(C(=O)N1CCc2ccccc21)N1CCN(Cc2ccccc2)CC1 (stereo not drawn),-28.3,0.0,0.8,-7.2,18.5
COc1ccc(OC)c(N2C(=NC(=O)C3CCCCC3)SC3CS(=O)(=O)CC32)c1 (stereo not drawn),19.0,0.9,-5.0,-0.5,6.9
O=C(COC(=O)CSc1ccc([N+](=O)[O-])cc1)NCC1CCCO1 (stereo not drawn),2.2,3.6,-4.2,15.1,32.8
CCN(CC)c1ccc(/C=C2\C(=N)N3N=C(CC(=O)N4CCOCC4)SC3=NC2=O)cc1,-4.9,-6.1,-0.6,14.5,-6.2
C=C(C)C1CC=C(C)/C(=N/NC(=O)c2cccs2)C1 (stereo not drawn),2.5,36.7,-6.7,5.6,79.7*
COc1ccc(N(C)S(=O)(=O)c2ccc(C)cc2)c([N+](=O)[O-])c1,-1.4,3.3,0.8,-2.5,1.0
CCCCNC(=O)CSc1nnc(-c2ccc(S(=O)(=O)N3CCCC3)cc2)n1C,-5.6,5.0,-3.8,5.0,-14.8
N=c1c(S(=O)(=O)c2ccc(Br)cc2)cc2c(=O)n3ccccc3nc2n1C1CCCC1,-2.3,24.0,4.0,-0.8,54.7*
Cc1ccc(C)c(NC(=O)c2cc(-c3cc(C)ccc3O)n[nH]2)c1,-5.4,48.1,2.4,-6.0,91.8*
Nc1nc2ccccc2cc1-c1cccs1,.,9.9,-2.4,-9.0,53.2*
O=C(CCCN1C(=O)/C(=C\c2cccs2)SC1=S)Nc1cccc(C(=O)O)c1,0.8,-5.5,2.5,7.9,9.7
COc1cc(/C=N/Nc2ccc(C(=O)O)cc2)cc(OC)c1OC,2.5,-26.0,11.4,-0.1,-24.1
Cc1[nH]c2ccccc2c1C(C[N+](=O)[O-])c1ccco1 (stereo not drawn),-7.3,6.6,-1.1,-5.9,18.2
CCCNC(=S)Nc1ccc(F)cc1F,6.2,4.8,0.3,-0.3,6.1
Cc1nc2ccc(NC(=O)N3CCSCC3)cc2s1,8.1,-59.7*,8.0,1.2,-63.7
COc1cccc(C(=O)NC(c2ccccc2)C2CCCC2)c1 (stereo not drawn),7.7,31.2,1.2,2.6,68.9*
Cc1ccccc1Nc1nc(N)nc(COC(=O)[C@@H](NC(=O)c2c(F)cccc2F)C(C)C)n1,.,-1.2,.,.,-0.6
CC(=O)NCCc1nc2ccccc2n1CCOc1ccccc1,0.7,2.5,1.0,-3.0,-0.8
COc1cc(OC)cc(C(=O)OCCCOC(=O)c2cc(OC)cc(OC)c2)c1,-0.1,3.6,2.6,-4.2,40.7
CCC(NC(=O)c1ccncc1)c1ccccc1 (stereo not drawn),20.8,0.1,-2.5,-2.9,3.2
Cc1nc(SCCOc2ccccc2F)[nH]c(=O)c1Cc1ccccc1,17.8,0.8,4.1,13.1,24.5
Cc1noc(C)c1CCC(=O)NC1CCCN(Cc2ccc(CC(C)C)cc2)C1 (stereo not drawn),5.0,-5.0,-6.0,-6.8,-0.1
COc1ccc(CCNC(=O)COc2cc(O)c3c(c2)OC(C)(C)CC3=O)cc1OC,0.7,12.6,-2.0,-1.1,34.8
SMILES,Hep lipid drop,HSF1 inh,HSP90 inh,HCV NS3 hel inh,HSF-1 act
O=C(Nc1nc2ccccc2[nH]1)c1ccc([N+](=O)[O-])cc1,2.0,29.2,2.5,5.8,61.1*
Cc1noc(/C=C/N(C)C)c1S(=O)(=O)N1CCC(C(=O)Nc2ccc(Cl)cc2)CC1,3.2,-7.8,3.1,16.9,-9.6
Cc1nc2cc(NC(=O)Nc3ccc(Br)cc3)ccc2o1,-1.3,18.9,-1.6,-12.6,58.3*
COc1ccc(OC)c(NC(=O)NNC(=O)COc2ccc([N+](=O)[O-])cc2)c1,14.3,-1.4,-3.6,2.0,-4.9
Nc1nc(-c2ccc3ccccc3c2)cs1,18.3,18.2,-2.6,11.1,67.3*
Cn1c(C(=O)NCc2ccc3c(c2)OCO3)cc2sccc21,.,8.6,0.0,0.7,5.3
N#Cc1nc(-c2cccs2)oc1NCc1ccc(Cl)cc1,0.6,16.3,-4.5,2.6,62.9*
COc1cc(/C=N/OCC(=O)Nc2cc(C)cc(C)c2)ccc1OCc1ccc(Cl)cc1,2.1,47.3,-0.4,-6.1,71.1*
NC(=O)C1(N2CCCCC2)CCN(S(=O)(=O)c2cc(Cl)sc2Cl)CC1,-16.4,0.3,2.8,-4.9,8.0
CC(=O)c1cnn(-c2c(Cl)cc(Cl)cc2Cl)c1C,6.1,-58.6*,5.5,10.7,-63.8
CCOc1ccc(CN(C)C(=O)CNC(=O)c2cc(OC)c(OC)c(OC)c2)cc1,-2.7,-2.5,1.8,-13.9,-6.9
Cc1ccccc1NC(=S)Nc1ccc2[nH]c(=O)[nH]c2c1,6.4,3.8,-0.5,-2.3,7.1
BrC(/C=C\c1ccccc1)=N/Nc1nc(N2CCOCC2)nc(N2CCOCC2)n1,-0.4,104.0,-0.4,-15.7,176.0*
COc1ccc(CN2C(=NC(=O)C3CCCO3)SC3CS(=O)(=O)CC32)cc1OC (stereo not drawn),-0.8,7.6,7.3,16.3,2.7
CCCCSc1ncc(C(=O)OCC)c(N)n1,10.1,31.2,3.7,9.1,64.2*
CCOc1cc(N(CC)CC)ccc1/C=C(/C#N)c1nc2ccccc2[nH]1,.,-6.8,17.9*,6.7,-16.7
CN(C)c1ccc(/C=N\Nc2nc(-c3ccccc3)cc(=O)[nH]2)cc1,2.4,-73.0*,-5.6,1.1,-79.1
CCOc1ccc(CNc2nc3ccccc3n2C)cc1,11.5,29.6,3.0,-11.9,29.0
COc1ccc(C)c2sc(NC(=O)C3=COCCO3)nc12,-16.2,-69.2*,1.0,-5.3,-76.2
Cc1ccc(NCCC(=O)c2cccs2)cc1,14.8,17.4,7.4,-2.4,13.1
Cc1ccc2nc(CSc3nc(C)ccc3C#N)[nH]c2c1,1.2,-58.5*,6.9,7.8,-64.7
Cc1ccc(S(=O)(=O)N2CCC(NC(=O)C3CCCCC3)CC2)cc1,-3.2,-2.4,-5.3,-0.9,4.5
CN(CC(=O)Nc1cccc(F)c1)C(=O)CSc1nc2ccccc2s1,.,2.2,.,.,-6.7
CN1C(=O)/C(=C/c2cccc(Cl)c2)Sc2ccc(C(=O)N3CCCC3)cc21,-20.5,-8.3,-3.3,-8.8,-16.8
Nc1nn(-c2ccccc2)c(N)c1N=Nc1ccccc1F,12.6,23.7,0.7,0.2,59.2*
CC(=O)c1sc(NC(=O)c2ccc(C)c(C)c2)nc1C,-4.8,29.4,8.9,-2.6,53.1*
